Assay outcomes (PubChem BioAssay)
SMARCA2 act: increases SMARCA2 function in MMTV reporter cells | MG213 cells, MMTV-luciferase reporter, dexamethasone, overnight | 370,000 compounds, 1% hits | activation, % at 9.1 µM; in the data active = activation above about 7.8%
MC4R antag cAMP: antagonists of human melanocortin 4 receptor (MC4R); P32245; MC4R-expressing cells, MTII-stimulated cAMP, LANCE TR-FRET; inhibition, % at 6.5 µM; 360,000 compounds, 0.48% hits; AID 540295;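 active = inhibition above its plate's cutoff, the mean of tested wells on that plate plus 3 SD, cut at about 29% in these data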
Target sequence (P32245 whole entry, looked up): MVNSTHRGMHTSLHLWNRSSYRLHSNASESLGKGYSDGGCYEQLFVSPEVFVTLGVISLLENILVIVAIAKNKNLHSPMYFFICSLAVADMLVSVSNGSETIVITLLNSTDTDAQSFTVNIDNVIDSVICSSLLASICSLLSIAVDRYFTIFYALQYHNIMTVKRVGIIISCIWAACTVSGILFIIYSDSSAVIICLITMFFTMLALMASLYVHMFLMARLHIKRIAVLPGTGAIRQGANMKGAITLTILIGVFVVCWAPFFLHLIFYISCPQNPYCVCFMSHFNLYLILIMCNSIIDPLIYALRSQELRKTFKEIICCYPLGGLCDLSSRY
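Assay system: U2OS cells stably expressing human melanocortin 4 receptor (MC4R) / Dosing: 6.5 µM / Timing: compound 30 min, challenge 1 h, detection 1 h / Measured by: Eu-cAMP/anti-cAMP TR-FRET, emission 671 nm / Replicates: singlicate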
CFTR F508del cor: CFTR F508del correction in bronchial cells. CFBE cells, YFP halide quenching; stimulated with forskolin plus potentiator P3; % fluorescence drop versus neutral controls. activity (quench increase), % at 7.58 µM. 350,000 compounds, 0.36% hits. AID 720511;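 active = mean added fluorescence quench of at least 8% versus neutral control, with both replicates also reaching 8%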;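 note: cells transiently co-express mutant CFTR-F508del with the halide-sensitive YFP; corrector assay measuring rescue of mutant channel to the surface after 24 h compound exposure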
MC4R barr agon: human MC4R agonism via beta-arrestin | P32245 | U2OS MC4R beta-arrestin complementation, luminescence; percent of melanotan II response, DMSO zero | activation, % at 8.9 µM | 360,000 compounds, 0.98% hits;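 active = activation above a per-plate cutoff, the mean activation of sample wells on that plate plus 3 SD, cut at about 8% in these data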
MC4R barr conf: human MC4R beta-arrestin agonism confirmation; shares compounds with MC4R barr agon; U2OS MC4R beta-arrestin recruitment, luminescence; scaled DMSO 0%, Melanotan II 100%; activation, % at 8.9 µM; 2,400 compounds, 31% hits; AID 602192;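 active = mean activation across replicates above the hit cutoff set in the earlier primary screen, cut at about 8% in these data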
MOR DOR agonist: activates mu-delta opioid heterodimer, MC4R agonist counter-screen; U2OS PathHunter beta-arrestin, beta-gal luminescence; percent of deltorphin B response, DMSO zero; shares compounds with MC4R barr agon; 2,400 compounds, 5.8% hits; AID 602194; activation, % at 9.2 µM;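 active = mean activation across replicates exceeds the hit threshold derived in the earlier primary screen, cut at about 18% in these data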
Numbers stand for hits. Hits are enriched below; roughly 2.1% of the tested compounds scored in any of these assays.

For Cc1cccc(C(=O)OCC(=O)c2ccc3c(c2)OCCO3)c1O the results were SMARCA2 act inactive, MC4R antag cAMP inactive, CFTR F508del cor inactive, MC4R barr agon 11.2, MC4R barr conf inactive and MOR DOR agonist inactive.
For COc1cc(OC)cc(C(=O)NCC(=O)OCC(=O)NCc2ccco2)c1 the results were SMARCA2 act inactive, MC4R antag cAMP inactive, CFTR F508del cor inactive and MC4R barr agon inactive.
Screening Cc1cc(C)cc(NC(=S)N2CCN(c3ncc(C(F)(F)F)cc3Cl)CC2)c1 returned SMARCA2 act inactive, MC4R antag cAMP inactive, CFTR F508del cor inactive, MC4R barr agon 17.5, MC4R barr conf inactive and MOR DOR agonist inactive.
CCOc1cc(/C=N/N=C(N)N)ccc1OCc1ccc(Cl)cc1 was read as SMARCA2 act inactive, MC4R antag cAMP inactive, MC4R barr agon 11.6, MC4R barr conf 10.9 and MOR DOR agonist inactive.
`COc1ccc(-c2cc(NC(C)=O)c3ncc(-c4ccc(OC)c(OC)c4)n3c2)cc1OC` gave SMARCA2 act inactive, MC4R antag cAMP inactive, CFTR F508del cor inactive, MC4R barr agon 14.6, MC4R barr conf 22.8 and MOR DOR agonist inactive.
Screening O=C(C[C@H]1C=C[C@@H](NC(=O)CCN2CCCCC2)[C@H](CO)O1)Nc1ccccc1 returned CFTR F508del cor inactive.
CC(C)CC#Cc1cnc2c(c1)C(=O)N([C@@H](C)CO)C[C@@H](C)[C@H](CN(C)C(=O)Nc1ccccc1F)O2 was read as CFTR F508del cor inactive.
`C[C@H](NC(=O)C[C@H]1C[C@@H]2c3cc(NC(=O)c4cccnc4)ccc3O[C@@H]2[C@@H](CO)O1)c1ccccc1` gave CFTR F508del cor inactive.
For CCC(=O)N1[C@H](CO)[C@@H]2c3ccccc3N(C(=O)c3cccc(OC)c3)C[C@@H]21 the results were CFTR F508del cor inactive.
For CCOC(=O)c1c(-c2ccc(C)o2)csc1NC(=O)CN1CCOCC1 the results were SMARCA2 act inactive, MC4R antag cAMP inactive and MC4R barr agon inactive.
Screening CCc1ccc(OCc2nnc(SCC(=O)N3CCN(c4ccccc4)CC3)o2)cc1 returned SMARCA2 act inactive, MC4R antag cAMP inactive, MC4R barr agon 16.6, MC4R barr conf inactive and MOR DOR agonist 19.6.
For COc1ccc(-c2sc3cc(OC)c(OC)cc3c2C#CC(C)(C)O)cc1 the results were SMARCA2 act inactive, MC4R antag cAMP inactive, CFTR F508del cor inactive and MC4R barr agon inactive.
For CCCCNC(=S)N(C)/N=C/c1ccc(OCC(=O)Nc2ccc(OC)cc2)c(OC)c1 the results were SMARCA2 act inactive, MC4R antag cAMP inactive, CFTR F508del cor inactive and MC4R barr agon inactive.
`COc1ccccc1C(=O)NNC(=O)CCCN1C(=O)/C(=C/c2cccs2)SC1=S` gave SMARCA2 act inactive, MC4R antag cAMP inactive, MC4R barr agon 22.9, MC4R barr conf inactive and MOR DOR agonist inactive.
COc1ccc(NC(=O)c2ccc(F)c(F)c2)c2ccccc12 was read as SMARCA2 act inactive, MC4R antag cAMP inactive, CFTR F508del cor inactive, MC4R barr agon 20.7, MC4R barr conf inactive and MOR DOR agonist inactive.
For CC(C)(C)c1cc(C(=O)Nc2ccc(F)cc2)n(Cc2ccc(F)cc2)n1 the results were SMARCA2 act inactive, MC4R antag cAMP inactive, CFTR F508del cor inactive, MC4R barr agon 9.6, MC4R barr conf inactive and MOR DOR agonist inactive.
Screening CC(C)CC#Cc1ccc([C@H]2[C@@H](CO)N3C(=O)CN(S(=O)(=O)c4ccccc4)C[C@@H]23)cc1 returned CFTR F508del cor inactive.
For COc1ccc(-c2oc3ccc(-c4ccc(OC)nc4)cc3c2C#CC2(O)CCCCC2)cc1 the results were SMARCA2 act inactive, MC4R antag cAMP inactive, CFTR F508del cor inactive, MC4R barr agon 13, MC4R barr conf 11 and MOR DOR agonist inactive.
S=c1[nH]nc(-c2cc(-c3ccccc3)n[nH]2)n1/N=C/c1ccc(Br)s1 was read as SMARCA2 act inactive, MC4R antag cAMP inactive, CFTR F508del cor inactive, MC4R barr agon 32.8, MC4R barr conf inactive and MOR DOR agonist inactive.
`CC1(Oc2cccc(F)c2)CCN(Cc2ccc(-c3ccccc3)o2)C1` (configuration not stated) gave SMARCA2 act inactive, MC4R antag cAMP inactive, CFTR F508del cor inactive, MC4R barr agon 10.0, MC4R barr conf inactive and MOR DOR agonist inactive.
`COc1ccc(-c2cn[nH]c2-c2ccc(OCc3ccccc3F)cc2O)cc1OC` gave SMARCA2 act inactive, MC4R antag cAMP inactive, CFTR F508del cor inactive, MC4R barr agon 13.6, MC4R barr conf inactive and MOR DOR agonist inactive.
Screening CCc1cc2cccc(C)c2nc1SCC(=O)c1ccc(NC(C)=O)cc1 returned SMARCA2 act inactive, MC4R antag cAMP inactive, MC4R barr agon 10.3, MC4R barr conf inactive and MOR DOR agonist inactive.
CNc1nc2c(N)ncnc2n1[C@H]1O[C@@H](CO)[C@H](O)[C@@H]1O was read as SMARCA2 act inactive, MC4R antag cAMP inactive, CFTR F508del cor inactive and MC4R barr agon inactive.
Screening CC1(C)CC(N=c2cc(-c3ccccc3)oc3ccc(Cl)cc23)CC(C)(C)N1 returned SMARCA2 act inactive, MC4R antag cAMP inactive, CFTR F508del cor inactive, MC4R barr agon 24, MC4R barr conf inactive and MOR DOR agonist inactive.
For CCCC#Cc1cnc2c(c1)C(=O)N([C@H](C)CO)C[C@H](C)[C@H](CN(C)C(=O)c1ccc3c(c1)OCO3)O2 the results were CFTR F508del cor inactive.
For CC(C)(C)[S@@](=O)N1Cc2cc(C(=O)NCCc3ccncc3)nc(-c3cccc(-c4ccccc4)c3)c2[C@H]1CCO the results were CFTR F508del cor inactive.
For C[C@@H]1CCCCO[C@@H](CN(C)C(=O)C2CCCCC2)[C@@H](C)CN([C@@H](C)CO)C(=O)c2cc(NC(=O)CCC(F)(F)F)ccc2O1 the results were CFTR F508del cor inactive.
CC(OC(=O)c1ccco1)C(=O)NC1CCCCC1 (configuration not stated) was read as SMARCA2 act inactive, MC4R antag cAMP inactive and MC4R barr agon inactive.
`COc1ccccc1Nc1nnc(SCC(=O)Nc2cc(C)on2)s1` gave SMARCA2 act inactive, MC4R antag cAMP inactive, MC4R barr agon 30, MC4R barr conf inactive and MOR DOR agonist inactive.
COC(=O)[C@H]1[C@H](CO)[C@H]2Cn3c(ccc(-c4ccc(F)cc4)c3=O)[C@H]2N1Cc1ccccn1 was read as CFTR F508del cor inactive.
CCC(=O)N(C)C[C@H]1Oc2cc(C#CC(C)C)ccc2S(=O)(=O)N([C@H](C)CO)C[C@@H]1C was read as CFTR F508del cor inactive.
COc1ccccc1CNC(=O)COC(=O)c1cccnc1SCC(=O)NCc1ccccc1OC was read as SMARCA2 act inactive, MC4R antag cAMP inactive, CFTR F508del cor inactive and MC4R barr agon inactive.
